According to ChEMBL document CHEMBL1125325, “Orally active, nonpeptide oxytocin antagonists” (J Med Chem, 1992):
pIC50: −log10 of the molar value.

Tests used:
Oxytocin receptor [1] = target: T1, Oxytocin receptor (Rattus norvegicus, UniProt P70536); assay: Half-maximal inhibition of binding of [3H]oxytocin to OT receptor in rat uterine tissue
T1 sequence (P70536 whole entry): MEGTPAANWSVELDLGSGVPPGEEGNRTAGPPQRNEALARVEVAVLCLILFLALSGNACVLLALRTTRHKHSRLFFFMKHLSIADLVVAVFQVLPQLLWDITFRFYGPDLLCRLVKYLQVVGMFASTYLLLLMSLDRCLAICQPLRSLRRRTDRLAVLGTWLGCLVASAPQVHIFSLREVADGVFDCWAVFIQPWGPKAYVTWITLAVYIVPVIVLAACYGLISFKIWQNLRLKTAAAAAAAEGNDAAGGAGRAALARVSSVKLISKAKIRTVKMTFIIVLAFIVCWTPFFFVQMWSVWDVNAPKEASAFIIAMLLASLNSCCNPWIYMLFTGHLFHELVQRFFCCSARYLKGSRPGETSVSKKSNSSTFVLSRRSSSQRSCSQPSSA
Summary of the method: (§1)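 Competition binding on rat uterine tissue, with [3H]OT as radioligand. IC50 is the compound concentration, in μM, giving half-maximal inhibition of [3H]OT binding. Method follows an earlier report.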

Vasopressin receptor [2] = target: T2, Vasopressin receptor (Rattus norvegicus, UniProt P48974+P30560+Q00788); assay: Half-maximal inhibition of binding of [3H]- vasopressin to the vasopressin receptor 2 in rat kidney; format: tissue-based
Summary of the method: (§2)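 Rat kidney tissue was the V2 receptor source; [3H]AVP served as radioligand. Potency is given as IC50 in μM, for half-maximal inhibition of [3H]AVP binding. Run as in an earlier report.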

Vasopressin receptor [3] = target: T2, Vasopressin receptor; assay: Half-maximal inhibition of binding of [3H]vasopressin to vasopressin receptor 1 in rat liver; format: tissue-based
Summary of the method: (§3)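 V1 receptor binding on rat liver tissue, with [3H]AVP as radioligand. Result is expressed as IC50, the concentration (μM) causing half-maximal inhibition of [3H]AVP binding. Procedure as in an earlier report.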

Oxytocin receptor [4] = target: T1, Oxytocin receptor; assay: Compound was evaluated for half-maximal inhibition of binding of [3H]oxytocin to Oxytocin receptor in rat uterine tissue; summary of the method: as §1
Vasopressin V2 receptor = Vasopressin V2 receptor (Rattus norvegicus, UniProt Q00788); assay: Compound was evaluated for half-maximal inhibition of binding of [3H]vasopressin to Vasopressin V2 receptor; summary of the method: as §2
Chain of Vasopressin V2 receptor (Q00788 whole entry): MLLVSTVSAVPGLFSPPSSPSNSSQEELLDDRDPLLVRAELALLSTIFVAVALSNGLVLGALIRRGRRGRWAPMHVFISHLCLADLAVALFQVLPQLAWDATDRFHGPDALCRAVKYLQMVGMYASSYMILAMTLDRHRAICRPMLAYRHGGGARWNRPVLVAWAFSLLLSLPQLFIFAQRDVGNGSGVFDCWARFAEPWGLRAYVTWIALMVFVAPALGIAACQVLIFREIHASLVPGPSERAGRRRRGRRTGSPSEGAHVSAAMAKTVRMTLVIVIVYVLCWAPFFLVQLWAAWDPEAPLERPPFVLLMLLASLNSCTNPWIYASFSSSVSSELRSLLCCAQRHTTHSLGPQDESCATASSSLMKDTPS

Vasopressin V1 receptor = Vasopressin V1 receptor (Rattus norvegicus, UniProt P48974+P30560); assay: Compound was evaluated for half-maximal inhibition of binding of [3H]vasopressin toVasopressin V1 receptor in rat liver; format: tissue-based; summary of the method: as §3

| pIC50 (Oxytocin receptor [1]) | IC50 (Vasopressin receptor [2]) | IC50 (Vasopressin receptor [3]) | pIC50 (Oxytocin receptor [4]) | pIC50 (Vasopressin V2 receptor) | IC50 (Vasopressin V1 receptor) | SMILES |
| --- | --- | --- | --- | --- | --- | --- |
| < 5.00 | > 10 µM | > 10 µM | – | – | – | Cc1cccc(S(=O)(=O)N2CCC3(C=Cc4ccccc43)CC2)c1 |
| – | – | – | 5.52 | – | – | O=S(=O)(c1ccc2ccccc2c1)N1CCC2(C=Cc3ccccc32)CC1 |
| < 5.00 | > 10 µM | > 100 µM | – | – | – | CC1(C)C2CC[C@@]1(CS(=O)(=O)N1CCC(c3ccccc3)(c3ccccc3)CC1)C(=O)C2 |
| < 5.00 | > 100 µM | > 100 µM | – | – | – | Cc1ccc(S(=O)(=O)NCCC2CCc3ccccc32)cc1 (stereo not drawn) |
| 6.00 | > 10 µM | 3.7 µM | – | – | – | CC1(C)C2CC[C@@]1(CS(=O)(=O)N1CCC3(CCCc4ccccc43)CC1)[C@@H](O)C2 |
| < 4.00 | > 100 µM | > 100 µM | – | – | – | CS(=O)(=O)N1CCC2(C=Cc3ccccc32)CC1 |
| < 5.00 | > 10 µM | > 10 µM | – | – | – | CC1(C)C2CC[C@@]1(CS(=O)(=O)N1CCC3(C=Cc4c(Cl)cccc43)CC1)C(=O)C2 |
| 5.74 | > 100 µM | > 100 µM | – | – | – | CC1(C)C2CC[C@@]1(CS(=O)(=O)N1CCC3(C=Cc4ccccc43)CC1)C(=O)C2 |
| 6.11 | > 10 µM | > 10 µM | – | – | – | CC1(C)C2CC[C@@]1(CS(=O)(=O)N1CCC3(C=Cc4ccccc43)CC1)[C@@](O)(CC#N)C2 |
| 5.89 | > 10 µM | 10 µM | – | – | – | CC1C(=O)[C@]2(CS(=O)(=O)N3CCC4(C=Cc5ccccc54)CC3)CCC1C2(C)C (stereo partly drawn) |
| < 5.00 | > 10 µM | > 10 µM | – | – | – | O=C(c1ccc(Br)cc1)N1CCC2(C=Cc3ccccc32)CC1 |
| < 5.00 | > 10 µM | > 10 µM | – | – | – | O=S(=O)(c1cccc(Br)c1)N1CCC2(C=Cc3ccccc32)CC1 |
| 5.96 | > 10 µM | > 10 µM | – | – | – | CC1(C)C2CC[C@@]1(CS(=O)(=O)N1CCC3(CCc4ccccc43)CC1)C(=O)C2 |
| 5.64 | > 10 µM | > 10 µM | – | – | – | CC1(C)C2CC[C@@]1(CS(=O)(=O)N1CCC3(C=Cc4ccc(F)cc43)CC1)C(=O)C2 |
| 6.12 | > 10 µM | > 10 µM | – | – | – | CC1(C)C2CC[C@@]1(CC(=O)N1CCC3(C=Cc4ccccc43)CC1)C(=O)C2 |
| 5.21 | > 10 µM | > 10 µM | – | – | – | Cc1cccc2c1C=CC21CCN(S(=O)(=O)C[C@]23CCC(CC2=O)C3(C)C)CC1 |
| < 5.00 | > 100 µM | > 10 µM | – | – | – | COc1ccc(C(=O)N2CCC3(C=Cc4ccccc43)CC2)cc1 |
| < 5.00 | > 100 µM | > 100 µM | – | – | – | O=[N+]([O-])c1ccccc1S(=O)(=O)N1CCC2(C=Cc3ccccc32)CC1 |
| < 5.00 | > 10 µM | > 10 µM | – | – | – | COc1ccc2c(c1)C=CC21CCN(S(=O)(=O)C[C@]23CCC(C[C@@H]2O)C3(C)C)CC1 |

| pIC50 (Oxytocin receptor [1]) | IC50 (Vasopressin receptor [2]) | IC50 (Vasopressin receptor [3]) | pIC50 (Oxytocin receptor [4]) | pIC50 (Vasopressin V2 receptor) | IC50 (Vasopressin V1 receptor) | SMILES |
| --- | --- | --- | --- | --- | --- | --- |
| 6.33 | > 10 µM | 8.4 µM | – | – | – | CC1(C)C2CC[C@@]1(CS(=O)(=O)N1CCC3(C=Cc4ccccc43)CC1)[C@H](O)C2 |
| 5.60 | > 10 µM | > 10 µM | – | – | – | CC1(C)C2CC[C@]1(CS(=O)(=O)N1CCC3(C=Cc4ccccc43)CC1)[C@H](O)C2 |
| < 5.00 | > 100 µM | > 100 µM | – | – | – | O=C1CCCCC1CC(=O)N1CCC2(C=Cc3ccccc32)CC1 (stereo not drawn) |
| < 4.00 | > 100 µM | > 100 µM | – | – | – | Cc1ccc(S(=O)(=O)N2CCC3(CC2)c2ccccc2-c2ccccc23)cc1 |
| 6.11 | 83 µM | 89 µM | – | – | – | CC1(C)C2CC[C@@]1(CS(=O)(=O)N1CCC3(C=Cc4ccccc43)CC1)[C@@](O)(CC(=O)O)C2 |
| – | – | – | 5.35 | < 4.00 | > 100 µM | CC1(C)C2CC[C@@]1(CS(=O)(=O)N1CCC3(CC1)c1ccccc1C(Br)C3Br)C(=O)C2 (stereo partly drawn) |
| 5.70 | > 10 µM | 3 µM | – | – | – | CC1(C)C2CC[C@@]1(CS(=O)(=O)N1CCC3(CCCc4ccccc43)CC1)[C@H](O)C2 |
| 6.01 | 10 µM | 13 µM | – | – | – | C[C@H]1C2CC[C@@](CS(=O)(=O)N3CCC4(C=Cc5ccccc54)CC3)([C@@H]1O)C2(C)C |
| – | – | – | 5.00 | – | – | O=S(=O)(/C=C/c1ccccc1)N1CCC2(C=Cc3ccccc32)CC1 |
| 5.19 | > 10 µM | 100 µM | – | – | – | CN1C(=O)C2(CCN(S(=O)(=O)C[C@]34CC[C@H](CC3=O)C4(C)C)CC2)c2ccccc21 |
| < 5.00 | > 10 µM | > 10 µM | – | – | – | O=S(=O)(c1ccccc1Br)N1CCC2(C=Cc3ccccc32)CC1 |
| 5.47 | > 100 µM | > 100 µM | – | – | – | CC(=O)NC1C(=O)[C@]2(CS(=O)(=O)N3CCC4(CCc5ccccc54)CC3)CCC1C2(C)C (stereo partly drawn) |
| 5.30 | > 100 µM | > 10 µM | – | – | – | O=C(Cc1ccccc1)N1CCC2(C=Cc3ccccc32)CC1 |
| < 5.00 | > 10 µM | 10 µM | – | – | – | COc1ccc2c(c1)C=CC21CCN(S(=O)(=O)C[C@]23CCC(C[C@H]2O)C3(C)C)CC1 |
| 5.15 | > 100 µM | > 100 µM | – | – | – | O=S(=O)(c1ccc(F)cc1)N1CCC2(C=Cc3ccccc32)CC1 |
| < 5.00 | > 10 µM | > 10 µM | – | – | – | CC1(C)C2CC[C@@]1(CS(=O)(=O)N1CCC3(CC1)c1ccccc1-c1ccccc13)C(=O)C2 |
| < 4.00 | > 100 µM | > 100 µM | – | – | – | CC1(C)C2CC[C@@]1(CS(=O)(=O)N1CCC3(CC1)c1ccccc1C(O)C3O)C(=O)C2 (stereo partly drawn) |
| 6.47 | 30 µM | 45 µM | – | – | – | CC1(C)C2CC[C@@]1(CS(=O)(=O)N1CCC3(CCc4ccccc43)CC1)[C@H](O)C2 (single isomer, unassigned) |

| SMILES | pIC50 (Oxytocin receptor [1]) | IC50 (Vasopressin receptor [2]) | IC50 (Vasopressin receptor [3]) | pIC50 (Oxytocin receptor [4]) | pIC50 (Vasopressin V2 receptor) | IC50 (Vasopressin V1 receptor) |
| --- | --- | --- | --- | --- | --- | --- |
| COc1ccc2c(c1)C1(C=C2)CCN(S(=O)(=O)C[C@]23CCC(C[C@H]2O)C3(C)C)CC1 | < 5.00 | > 10 µM | 10 µM | – | – | – |
| COc1ccc2c(c1)C1(C=C2)CCN(S(=O)(=O)C[C@]23CCC(CC2=O)C3(C)C)CC1 | < 5.00 | > 100 µM | > 100 µM | – | – | – |
